Activity calls are given as the source filed them. The rule behind the calls is not given here. Peptide text beside a SMILES is read from it. * marks the point of attachment. NH(4-amidinobenzyl) = N=C(N)c1ccc(CN*)cc1
Experiments:
[1] = biological target: Furin (Homo sapiens, UniProt P09958); assay: Inhibition of recombinant human furin expressed in drosophila S2 cells using pyrGlu-Arg-Thr-Lys-Arg-7-amido-4-methylcoumarin as substrate after 60 mins by spectrofluorometry method; format: cell-based
Sequence of Furin (P09958 whole entry): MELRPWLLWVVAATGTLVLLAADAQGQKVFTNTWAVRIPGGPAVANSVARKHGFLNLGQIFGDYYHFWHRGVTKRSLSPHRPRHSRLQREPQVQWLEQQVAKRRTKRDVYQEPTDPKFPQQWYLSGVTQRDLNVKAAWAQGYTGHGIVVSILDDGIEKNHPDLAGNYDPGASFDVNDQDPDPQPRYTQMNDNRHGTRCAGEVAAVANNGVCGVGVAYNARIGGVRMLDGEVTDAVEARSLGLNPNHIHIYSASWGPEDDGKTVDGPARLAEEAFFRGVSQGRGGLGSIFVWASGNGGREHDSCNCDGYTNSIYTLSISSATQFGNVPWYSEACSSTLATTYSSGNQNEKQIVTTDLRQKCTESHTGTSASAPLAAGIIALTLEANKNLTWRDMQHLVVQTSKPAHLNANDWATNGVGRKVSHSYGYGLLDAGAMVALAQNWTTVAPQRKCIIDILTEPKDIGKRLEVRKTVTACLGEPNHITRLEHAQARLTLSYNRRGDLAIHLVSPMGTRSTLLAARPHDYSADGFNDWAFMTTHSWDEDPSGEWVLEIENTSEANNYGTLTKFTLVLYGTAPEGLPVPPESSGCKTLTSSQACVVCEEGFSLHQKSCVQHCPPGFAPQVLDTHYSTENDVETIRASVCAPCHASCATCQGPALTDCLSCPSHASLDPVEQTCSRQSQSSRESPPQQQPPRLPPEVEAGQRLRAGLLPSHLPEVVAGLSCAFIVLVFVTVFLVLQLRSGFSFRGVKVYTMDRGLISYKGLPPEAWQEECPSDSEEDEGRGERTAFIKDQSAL
Procedure, shortened: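 Human recombinant purified furin at 2 units/100 µL (0.54 nM), in 100 mM HEPES pH 7.5, 1 mM CaCl2, 1 mM β-mercaptoethanol, 1.8 mg/mL BSA. His-containing peptides run instead in 20 mM BisTris pH 6.5 with the same additives. Substrate 100 µM, KM 5.04 µM. Inhibitor 1 nM to 10 µM; 60 min at 37°C. Fluorescence ex 370 / em 460 nm. Ki by Morrison equation; triplicate experiments, mean ± SD.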

[2] = species on record: Homo sapiens; assay: Selectivity index, ratio of Ki for recombinant human furin expressed in drosophila S2 cells to Ki for recombinant human PACE4 expressed in drosophila S2 cells; format: cell-based
Procedure, shortened: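 Ratio Ki(furin)/Ki(PACE4). […] PACE4 buffer was BisTris pH 6.5; furin buffer was HEPES pH 7.5, or BisTris pH 6.5 for His peptides. Ki fitted by Morrison equation from three independent experiments.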

[3] = biological target: T1, Proprotein convertase subtilisin/kexin type 6 (Homo sapiens, UniProt P29122); assay: Inhibition of recombinant human PACE4 expressed in drosophila S2 cells using pyrGlu-Arg-Thr-Lys-Arg-7-amido-4-methylcoumarin as substrate after 60 mins by spectrofluorometry method; format: cell-based
T1 sequence (P29122 whole entry): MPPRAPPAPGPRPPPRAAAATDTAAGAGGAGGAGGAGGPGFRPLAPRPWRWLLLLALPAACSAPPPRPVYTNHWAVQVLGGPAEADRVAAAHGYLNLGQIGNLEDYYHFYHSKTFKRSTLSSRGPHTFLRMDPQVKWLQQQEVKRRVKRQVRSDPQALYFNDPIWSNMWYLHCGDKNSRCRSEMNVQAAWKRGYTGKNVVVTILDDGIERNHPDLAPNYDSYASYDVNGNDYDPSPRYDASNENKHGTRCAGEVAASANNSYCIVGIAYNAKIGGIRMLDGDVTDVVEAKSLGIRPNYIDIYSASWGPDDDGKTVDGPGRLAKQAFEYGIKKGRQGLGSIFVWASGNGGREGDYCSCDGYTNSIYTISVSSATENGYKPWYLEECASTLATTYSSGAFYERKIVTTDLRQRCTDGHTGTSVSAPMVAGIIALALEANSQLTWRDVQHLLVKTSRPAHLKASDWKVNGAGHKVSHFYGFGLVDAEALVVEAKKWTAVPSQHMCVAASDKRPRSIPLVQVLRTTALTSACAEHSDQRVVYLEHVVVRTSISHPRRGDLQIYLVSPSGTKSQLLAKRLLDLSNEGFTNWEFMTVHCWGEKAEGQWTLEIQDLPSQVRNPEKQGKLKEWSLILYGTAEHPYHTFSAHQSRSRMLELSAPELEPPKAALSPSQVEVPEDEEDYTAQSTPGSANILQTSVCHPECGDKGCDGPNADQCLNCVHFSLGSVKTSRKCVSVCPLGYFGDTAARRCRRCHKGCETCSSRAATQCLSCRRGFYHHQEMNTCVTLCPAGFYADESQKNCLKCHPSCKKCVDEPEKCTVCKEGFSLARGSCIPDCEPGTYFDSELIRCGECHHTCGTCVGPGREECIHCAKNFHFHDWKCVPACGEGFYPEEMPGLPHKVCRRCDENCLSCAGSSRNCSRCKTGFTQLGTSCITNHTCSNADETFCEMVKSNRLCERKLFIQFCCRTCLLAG
Procedure, shortened: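 Human recombinant purified PACE4 at 2 units/100 µL (20.18 nM), in 20 mM BisTris pH 6.5, 1 mM CaCl2, 1.8 mg/mL BSA. Substrate 100 µM, KM 4.035 µM. Inhibitor 1 nM to 10 µM; 60 min at 37°C. Fluorescence ex 370 / em 460 nm. Ki by Morrison tight-binding equation; three independent experiments, mean ± SD.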

[4] = tested on: DU-145; assay: Antiproliferative activity against human DU145 cells assessed as reduction in metabolic activity at 25 to 100 uM after 72 hrs by MTT assay; format: functional, cell-based
Procedure, shortened: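 First-pass MTT screen of each library peptide on DU145 cells (RPMI 1640, 5% FBS, 1500 cells/well, poly-L-lysine plates). Peptides added 24 h after seeding at 25, 50 and 100 µM in fresh serum medium for 72 h. MTT 1 mg/mL for 4 h; 2-propanol HCl solubilisation. Activity normalised to water vehicle. Mean ± SEM of at least two independent experiments.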

In the case of `CC(=O)N[C@@H](C)C(=O)N[C@@H](CC(C)C)C(=O)N[C@@H](CC(C)C)C(=O)N[C@@H](CC(C)C)C(=O)N[C@@H](CCCNC(=N)N)C(=O)N[C@H](C(=O)N[C@@H](CCCCN)C(=O)NCc1ccc(C(=N)N)cc1)C(C)C` (Ac-ALLLRVK-{NH(4-amidinobenzyl)}), the Ki [1] is reported as 3 nM, the Ratio Ki [2] is reported as 2 and the Ki [3] is reported as 1.5 nM. The Activity [4] was “inactive”.

`CC(=O)NCC(=O)N[C@@H](CC(C)C)C(=O)N[C@@H](CC(C)C)C(=O)N[C@@H](CC(C)C)C(=O)N[C@@H](CCCNC(=N)N)C(=O)N[C@H](C(=O)N[C@@H](CCCCN)C(=O)NCc1ccc(C(=N)N)cc1)C(C)C` (Ac-GLLLRVK-{NH(4-amidinobenzyl)}) gave a Ki [1] of 3 nM, a Ratio Ki [2] of 1 and a Ki [3] of 3 nM. For the same compound, the Activity [4] was “inactive”.

Work on `CC(=O)N[C@@H](Cc1cnc[nH]1)C(=O)N[C@@H](CC(C)C)C(=O)N[C@@H](CC(C)C)C(=O)N[C@@H](CC(C)C)C(=O)N[C@@H](CCCNC(=N)N)C(=O)N[C@H](C(=O)N[C@@H](CCCCN)C(=O)NCc1ccc(C(=N)N)cc1)C(C)C` (Ac-HLLLRVK-{NH(4-amidinobenzyl)}) yielded a Ki [1] of 1.8 nM, a Ratio Ki [2] of 1.4 and a Ki [3] of 1.3 nM. The Activity [4] was “inactive”.

`CC(=O)N[C@@H](CCCCN)C(=O)N[C@@H](CC(C)C)C(=O)N[C@@H](CC(C)C)C(=O)N[C@@H](CC(C)C)C(=O)N[C@@H](CCCNC(=N)N)C(=O)N[C@H](C(=O)N[C@@H](CCCCN)C(=O)NCc1ccc(C(=N)N)cc1)C(C)C` (Ac-KLLLRVK-{NH(4-amidinobenzyl)}) gave a Ki [1] of 0.4 nM, a Ratio Ki [2] of 1.3 and a Ki [3] of 0.3 nM. The Activity [4] was “inactive”.

`CC(=O)N[C@@H](CC(C)C)C(=O)N[C@@H](C)C(=O)N[C@@H](CC(C)C)C(=O)N[C@@H](CC(C)C)C(=O)N[C@@H](CCCNC(=N)N)C(=O)N[C@H](C(=O)N[C@@H](CCCCN)C(=O)NCc1ccc(C(=N)N)cc1)C(C)C` (Ac-LALLRVK-{NH(4-amidinobenzyl)}) was tested, and the Ki [1] was 1.5 nM, the Ratio Ki [2] was 0.8 and the Ki [3] was 2 nM. For the same compound, the Activity [4] was “inactive”.

Compound `CC(=O)N[C@@H](CC(C)C)C(=O)N[C@@H](CC(=O)O)C(=O)N[C@@H](CC(C)C)C(=O)N[C@@H](CC(C)C)C(=O)N[C@@H](CCCNC(=N)N)C(=O)N[C@H](C(=O)N[C@@H](CCCCN)C(=O)NCc1ccc(C(=N)N)cc1)C(C)C` (Ac-LDLLRVK-{NH(4-amidinobenzyl)}) has a Ki [1] of 50 nM, a Ratio Ki [2] of 0.6 and a Ki [3] of 80 nM. For the same compound, the Activity [4] was “inactive”.

For `CC(=O)N[C@@H](CC(C)C)C(=O)N[C@@H](CCC(=O)O)C(=O)N[C@@H](CC(C)C)C(=O)N[C@@H](CC(C)C)C(=O)N[C@@H](CCCNC(=N)N)C(=O)N[C@H](C(=O)N[C@@H](CCCCN)C(=O)NCc1ccc(C(=N)N)cc1)C(C)C` (Ac-LELLRVK-{NH(4-amidinobenzyl)}), the Ki [1] was 23 nM, the Ratio Ki [2] was 0.5 and the Ki [3] was 51 nM. For the same compound, the Activity [4] was “inactive”.

`CC(=O)N[C@@H](CC(C)C)C(=O)NCC(=O)N[C@@H](CC(C)C)C(=O)N[C@@H](CC(C)C)C(=O)N[C@@H](CCCNC(=N)N)C(=O)N[C@H](C(=O)N[C@@H](CCCCN)C(=O)NCc1ccc(C(=N)N)cc1)C(C)C` (Ac-LGLLRVK-{NH(4-amidinobenzyl)}) gave a Ki [1] of 3 nM, a Ratio Ki [2] of 1.5 and a Ki [3] of 2 nM. For the same compound, the Activity [4] was “inactive”.

`CC(=O)N[C@@H](CC(C)C)C(=O)N[C@@H](Cc1cnc[nH]1)C(=O)N[C@@H](CC(C)C)C(=O)N[C@@H](CC(C)C)C(=O)N[C@@H](CCCNC(=N)N)C(=O)N[C@H](C(=O)N[C@@H](CCCCN)C(=O)NCc1ccc(C(=N)N)cc1)C(C)C` (Ac-LHLLRVK-{NH(4-amidinobenzyl)}) gave a Ki [1] of 4.7 nM, a Ratio Ki [2] of 1.6 and a Ki [3] of 3 nM. The Activity [4] was “inactive”.

Compound `CC(=O)N[C@@H](CC(C)C)C(=O)N[C@@H](CCCCN)C(=O)N[C@@H](CC(C)C)C(=O)N[C@@H](CC(C)C)C(=O)N[C@@H](CCCNC(=N)N)C(=O)N[C@H](C(=O)N[C@@H](CCCCN)C(=O)NCc1ccc(C(=N)N)cc1)C(C)C` (Ac-LKLLRVK-{NH(4-amidinobenzyl)}) has a Ki [1] of 0.6 nM, a Ratio Ki [2] of 1.2 and a Ki [3] of 0.5 nM. For the same compound, the Activity [4] was “inactive”.

`CC(=O)N[C@@H](CC(C)C)C(=O)N[C@@H](CC(C)C)C(=O)N[C@@H](C)C(=O)N[C@@H](CC(C)C)C(=O)N[C@@H](CCCNC(=N)N)C(=O)N[C@H](C(=O)N[C@@H](CCCCN)C(=O)NCc1ccc(C(=N)N)cc1)C(C)C` (Ac-LLALRVK-{NH(4-amidinobenzyl)}) showed a Ki [1] of 11 nM, a Ratio Ki [2] of 0.4 and a Ki [3] of 30 nM. For the same compound, the Activity [4] was “inactive”.

`CC(=O)N[C@@H](CC(C)C)C(=O)N[C@@H](CC(C)C)C(=O)N[C@@H](CC(=O)O)C(=O)N[C@@H](CC(C)C)C(=O)N[C@@H](CCCNC(=N)N)C(=O)N[C@H](C(=O)N[C@@H](CCCCN)C(=O)NCc1ccc(C(=N)N)cc1)C(C)C` (Ac-LLDLRVK-{NH(4-amidinobenzyl)}) was tested, and the Ki [1] was 140 nM, the Ratio Ki [2] was 1 and the Ki [3] was 140 nM. The Activity [4] was “inactive”.

`CC(=O)N[C@@H](CC(C)C)C(=O)N[C@@H](CC(C)C)C(=O)N[C@@H](CCC(=O)O)C(=O)N[C@@H](CC(C)C)C(=O)N[C@@H](CCCNC(=N)N)C(=O)N[C@H](C(=O)N[C@@H](CCCCN)C(=O)NCc1ccc(C(=N)N)cc1)C(C)C` (Ac-LLELRVK-{NH(4-amidinobenzyl)}) showed a Ki [1] of 50 nM, a Ratio Ki [2] of 0.8 and a Ki [3] of 60 nM. For the same compound, the Activity [4] was “inactive”.

Compound `CC(=O)N[C@@H](CC(C)C)C(=O)N[C@@H](CC(C)C)C(=O)NCC(=O)N[C@@H](CC(C)C)C(=O)N[C@@H](CCCNC(=N)N)C(=O)N[C@H](C(=O)N[C@@H](CCCCN)C(=O)NCc1ccc(C(=N)N)cc1)C(C)C` (Ac-LLGLRVK-{NH(4-amidinobenzyl)}) has a Ki [1] of 16.7 nM, a Ratio Ki [2] of 0.8 and a Ki [3] of 21 nM. For the same compound, the Activity [4] was “inactive”.

With `CC(=O)N[C@@H](CC(C)C)C(=O)N[C@@H](CC(C)C)C(=O)N[C@@H](Cc1cnc[nH]1)C(=O)N[C@@H](CC(C)C)C(=O)N[C@@H](CCCNC(=N)N)C(=O)N[C@H](C(=O)N[C@@H](CCCCN)C(=O)NCc1ccc(C(=N)N)cc1)C(C)C` (Ac-LLHLRVK-{NH(4-amidinobenzyl)}) the Ki [1] was 4.8 nM, the Ratio Ki [2] was 2.7 and the Ki [3] was 1.8 nM. The Activity [4] was “inactive”.

For `CC(=O)N[C@@H](CC(C)C)C(=O)N[C@@H](CC(C)C)C(=O)N[C@@H](CCCCN)C(=O)N[C@@H](CC(C)C)C(=O)N[C@@H](CCCNC(=N)N)C(=O)N[C@H](C(=O)N[C@@H](CCCCN)C(=O)NCc1ccc(C(=N)N)cc1)C(C)C` (Ac-LLKLRVK-{NH(4-amidinobenzyl)}), the Ki [1] was 4 nM, the Ratio Ki [2] was 1.8 and the Ki [3] was 2.2 nM. For the same compound, the Activity [4] was “inactive”.

`CC(=O)N[C@@H](CC(C)C)C(=O)N[C@@H](CC(C)C)C(=O)N[C@@H](CC(C)C)C(=O)N[C@@H](C)C(=O)N[C@@H](CCCNC(=N)N)C(=O)N[C@H](C(=O)N[C@@H](CCCCN)C(=O)NCc1ccc(C(=N)N)cc1)C(C)C` (Ac-LLLARVK-{NH(4-amidinobenzyl)}) gave a Ki [1] of 5 nM, a Ratio Ki [2] of 1.3 and a Ki [3] of 4 nM. The Activity [4] was “inactive”.

In the case of `CC(=O)N[C@@H](CC(C)C)C(=O)N[C@@H](CC(C)C)C(=O)N[C@@H](CC(C)C)C(=O)N[C@@H](CC(=O)O)C(=O)N[C@@H](CCCNC(=N)N)C(=O)N[C@H](C(=O)N[C@@H](CCCCN)C(=O)NCc1ccc(C(=N)N)cc1)C(C)C` (Ac-LLLDRVK-{NH(4-amidinobenzyl)}), the Ki [1] is reported as 260 nM, the Ratio Ki [2] is reported as 0.6 and the Ki [3] is reported as 400 nM. For the same compound, the Activity [4] was “inactive”.

Source: ChEMBL document CHEMBL4049407, “Positional Scanning Identifies the Molecular Determinants of a High Affinity Multi-Leucine Inhibitor for Furin and PACE4” (J Med Chem, 2017)
